Assay results published in BindingDB's records for doi:10.1016/j.bmc.2022.116974 (University of Maryland, 2022).

molecular target: Galectin-3 (Homo sapiens, UniProt P17931); assay: Binding affinity to human galectin 3 by surface plasma resonance analysis
In short: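 Recombinant human Gal-3 amine-coupled to a CM5 chip (about 1000 RU) with an ethanolamine reference channel. Analytes were serially diluted in 0.01 M HEPES pH 7.4, 0.15 M NaCl and 0.005% P20, then run at 25 °C and 30 μL/min with 120 s association and 300 s dissociation, followed by 3 M MgCl2 regeneration. EC50 was taken from the fitted binding curve.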

Galectin-3, sequence (P17931 whole entry): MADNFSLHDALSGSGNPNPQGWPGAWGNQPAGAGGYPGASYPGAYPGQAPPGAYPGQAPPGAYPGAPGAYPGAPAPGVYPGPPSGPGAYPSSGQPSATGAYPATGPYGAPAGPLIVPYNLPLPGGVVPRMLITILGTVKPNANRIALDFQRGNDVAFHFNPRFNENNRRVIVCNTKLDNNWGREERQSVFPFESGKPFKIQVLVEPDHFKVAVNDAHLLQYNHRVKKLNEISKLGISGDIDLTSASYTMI

| EC50 | SMILES |
| --- | --- |
| > 1000 µM | CC(=O)N[C@H]1[C@@H](OCCOCCOCCN=[N+]=[N-])O[C@H](CO)[C@H](O)[C@@H]1O |
| > 1000 µM | CC(=O)N[C@H]1[C@@H](OCCOCCOCCN=[N+]=[N-])O[C@H](CO)[C@H](O)[C@@H]1O[C@@H]1O[C@H](CO)[C@H](O)[C@H](O)[C@H]1O |
| > 1000 µM | [N-]=[N+]=NCCOCCOCCO[C@@H]1O[C@H](CO)[C@@H](O[C@@H]2O[C@H](CO)[C@H](O)[C@H](O)[C@H]2O)[C@H](O)[C@H]1O |
